Source: ChEMBL document CHEMBL1146962, “Design, synthesis, and biological evaluation of a scaffold for iGluR ligands based on the structure of (-)-dysiherbaine” (Bioorg Med Chem Lett, 2006)
Active and inactive are the calls of the source. No cut-off for these calls is given here.

Assays:
Assay type in all cases: functional
[1] = target: T1, Glutamate receptor ionotropic, kainate (Rattus norvegicus) (UniProt P22756+Q01812+P42260+P42264+Q63273); assay: Agonist activity at rat KA receptor assessed by generation of membrane current at 100 uM relative to control
[2] = target: T2, Glutamate NMDA receptor (Rattus norvegicus) (UniProt P35439+Q00959+Q00960+Q00961+Q62645+Q8VHN2+Q9R1M7); assay: Agonist activity at rat NMDA receptor in presence of glycine assessed by generation of membrane current at 100 uM relative to control
Summary of the method: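 Rat cortex mRNA-injected oocytes. The analog (100 μM) was applied in the presence of 100 μM glycine. The elicited current is expressed relative to a positive control of 100 μM NMDA plus 100 μM glycine.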

[3] = target: T1, Glutamate receptor ionotropic, kainate (Rattus norvegicus); assay: Antagonist activity against rat KA receptor assessed by inhibition of kainate-induced membrane current at 100 uM; design: scale not given: the % may be the effect or the level left
Summary of the method: (§1)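 Oocytes injected with native rat cerebral cortex mRNA were used. Membrane currents induced by 100 μM kainate were recorded with the test agent present (analogs at 100 μM; CNQX reference at 1 μM). Residual current is reported as a percentage of the kainate control. N = 2-7 oocyte preparations.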

[4] = target: T2, Glutamate NMDA receptor (Rattus norvegicus); assay: Antagonist activity against rat NMDA receptor assessed by inhibition of NMDA plus glycine-induced membrane current at 100 uM
Summary of the method: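 In rat cortex mRNA-injected oocytes, analogs (100 μM) were tested against currents evoked by 100 μM NMDA plus 100 μM glycine.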

[5] = target: T1, Glutamate receptor ionotropic, kainate (Rattus norvegicus); assay: Agonist activity at rat KA receptor assessed by generation of membrane current at 100 uM relative to control in presence of 10 uM cyclothiazide
Summary of the method: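 Oocytes were injected with rat cerebral cortex mRNA. Each analog at 100 μM was co-applied with 10 μM cyclothiazide (AMPA receptor desensitization inhibitor). Membrane current is given as a percentage of the 100 μM kainate control current, with and without cyclothiazide. N = 2-7 oocyte preparations.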

[6] = target: T1, Glutamate receptor ionotropic, kainate (Rattus norvegicus); assay: Antagonist activity against rat KA receptor assessed by inhibition of kainate-induced membrane current at 1 uM; design: scale not given: the % may be the effect or the level left; summary of the method: as §1

Cc1ccc2c(c1)C[C@](C[C@H](N)C(=O)O)(C(=O)O)O2
Activity [1]: inactive | Activity [2]: 44% | Activity [3]: 72% | Activity [4]: inactive

N[C@@H](C[C@]1(C(=O)O)Cc2ccccc2O1)C(=O)O
Activity [1]: inactive | Activity [2]: inactive | Activity [3]: 55% | Activity [4]: inactive

Cc1cccc2c1O[C@@](C[C@H](N)C(=O)O)(C(=O)O)C2
Activity [1]: 6% | Activity [5]: 13% | Activity [2]: inactive | Activity [3]: 95% | Activity [4]: inactive

N[C@@H](C[C@@]1(C(=O)O)Cc2ccccc2O1)C(=O)O
Activity [1]: inactive | Activity [3]: 100% | Activity [4]: inactive

N#Cc1cc2c(cc1[N+](=O)[O-])=NC(=O)C(=O)N=2
Activity [6]: 38%
